Experimental data: PMC4327942 (Chemistry & biology, 2010)

Legend:
[1] = test system: HIF ODD-luciferase reporter; assay: HTS of SH-SY5Y ODD-luc reporter cells, 384-well, 10 μM compound, 3 hr; format: cell-based, human; conditions: for activation at 10 µM: Homo sapiens, SH-SY5Y, 3 h, read-out: reporter activation (%)
cortical neurons = assay: Neuroprotection in HCA; format: cell-based, rat; conditions: HCA model
Method in brief: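 Forebrain neurons from E17 Sprague-Dawley rat embryos were plated at 10^6 cells/ml in 96-well plates. After 16 hr they were rinsed with warm PBS and moved to MEM containing 5 mM HCA plus test compound (0.25-2 μM). Incubation ran 24 hr or longer, until HCA-only controls reached 90% death. Viability was read by MTT.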

[2] = Iron binding by displacement of calcein from its complex with iron; format: physicochemical; conditions: for ka, association rate constant for iron binding: calcein-iron complex 1 μM:1 μM, oxyquinoline 5-20 μM; for Kd: read-out: KFe, apparent iron binding constant, calcein displacement, 5 mM Tris-HCl buffer (pH 7.5)
[3] = test system: HIF ODD-luciferase reporter; assay: ODD-luc reporter activation, concentration titration in 96-well plates; format: cell-based, human; conditions: SH-SY5Y; for IC50: Homo sapiens, read-out: IC50 (reporter activation); for “Lag,” (concentration lag of reporter titration curve): ODD-luc reporter
[4] = 10 μM, 3 hr, SH-SY5Y-ODD-luc cells

O=C1/C(=N\Nc2nc3ccccc3s2)C(c2ccccc2)=NN1c1ccccc1 [(Z)-4-(benzo[d]thiazol-2-yl-hydrazono)-1,3-diphenyl-1H-pyrazol-5(4H)-one]
activation at 10 µM [1]: 70%

Oc1cccc2cccnc12 [Oxyquinoline, 8-hydroxyquinoline]
times less potent as neuroprotectants (versus compounds 7 and 8) (cortical neurons): 20-40 times
ka, association rate constant for iron binding [2]: 110 ± 20 M⁻¹ s⁻¹
Kd [2]: 200 ± 50 nM
reporter activation (fold) [1, 4]: 4-5 fold
activation at 10 µM [1]: 35 to 45%
IC50 [3]: 10000 ± 1000 nM
“Lag,” (concentration lag of reporter titration curve) [3]: 4 ± 0.5 µM

O=C(C=C(O)c1ccccc1)c1ccccc1O [2′β-dihydroxychalcone]
reporter activation (fold) [1, 4]: 7.5 fold
reporter activation (%) ([1]; 10 μM, 3 hr, SH-SY5Y-ODD-luc cells, ciclopirox = 100%, DMSO = 0%): 71%

O=C1/C(=N\Nc2nccs2)C(c2ccccc2)=NN1c1ccccc1 [I, (Z)-1,3-diphenyl-4-(thiazol-2-yl-hydrazono)-1H-pyrazol-5(4H)-one]
activation at 10 µM [1]: 86%

NNc1nc(-c2ccccc2)cc(-c2ccccc2)n1 [II, 2-hydrazinyl-4,6-diphenylpyrimidine]
iron chelation properties in solution (in words) [2]: no iron chelation properties in solution
reporter activation (fold) [1, 4]: 6.7 fold
activation at 10 µM [1]: 64%

S=C(Nc1ccccc1)Nc1nccs1 [III, 1-phenyl-3-(1,3-thiazol-2-yl)thiourea]
reporter activation (fold) [1, 4]: 5 fold
activation at 10 µM [1]: 41%

Cc1cc(C2CCCCC2)n(O)c(=O)c1 [Ciclopirox, ciclopirox]
ka, association rate constant for iron binding [2]: 300 ± 50 M⁻¹ s⁻¹
Kd [2]: 80 ± 20 nM
increase of background signal for the wild-type ODD-luc reporter (PYIP line) ([1]; 10 μM, 3 hr incubation): 10 fold
reporter signal as % of the threshold value (control line AYIA) ([1]; 10 μM, 3 hr incubation, PYIP line): ~50%
IC50 [3]: 4500 ± 500 nM
“Lag,” (concentration lag of reporter titration curve) [3]: 2 ± 0.5 µM

N[C@@H](Cc1ccc(O)c(O)c1)C(=O)O [L-Dopa]
reporter activation (fold) [1, 4]: 3 fold
activation at 10 µM [1]: 21%
